As a reminder, the pIC50 is −log10 of the IC50, conventionally taken in molar units. Read a low pIC50 as a high IC50.

Experimental findings from ChEMBL document CHEMBL1212906, “Apoptotic effects of polyprenylated benzoylphloroglucinol derivatives from the twigs of Garcinia multiflora” (J Nat Prod, 2010) are described below.

pIC50: −log10 of the molar value. Calls of active or inactive are those of the source. The rule behind the calls is not given here. A value given as a limit tells only on which side of the number the result lay.

Assay [1] in a line: Induction of apoptosis in human HeLaC3 cells assessed as yellow fluorescent protein/cyan fluorescent protein emission ratio at 100 uM after 72 hrs by FRET assay. It is filed as functional, HeLa C3. Summed up: (§1)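 Caspase-3 FRET biosensor (CFP–DEVD–YFP) HeLa-C3 cells were grown in MEM with 10% FBS, penicillin and streptomycin at 37 °C in 5% CO2. 7500 cells per well were seeded and given compound after 12–16 h (DMSO stock ≥1000× working concentration). A YFP/CFP ratio ≤3 was scored as apoptosis. Triplicates, three repeats.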

Assay [2] can be described thus: Induction of apoptosis in human HeLaC3 cells assessed as yellow fluorescent protein/cyan fluorescent protein emission ratio at 50 uM after 72 hrs by FRET assay. Type of assay: functional, HeLa C3. Summed up:
as §1

Assay [3] can be described thus: Induction of apoptosis in human HeLaC3 cells assessed as yellow fluorescent protein/cyan fluorescent protein emission ratio at 25 uM after 72 hrs by FRET assay. It is filed as functional, HeLa C3. Summed up: as §1
The nature of assay [4]: Cytotoxicity against human HeLa cells after 72 hrs by MTT assay. (Tetrazolium assays rely on reduction of a dye to a coloured formazan, in cell work by metabolically active cells.)
Assay [5] relates to HeLa C3. The assay is described as follows: Induction of apoptosis in human HeLaC3 cells assessed as morphological changes at 50 uM after 24 to 72 hrs. Type of assay: functional, cell-based. In a few lines:
(§2)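 Compound-treated HeLa-C3 biosensor cells were photographed under a microscope at 24, 48 and 72 h. Paclitaxel 500 nM was the positive control and untreated cells the negative control. Cell shrinkage and detachment from the plate were taken as apoptotic morphology.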

Assay [6] deals with HeLa C3. As to the kind of experiment: Induction of apoptosis in human HeLaC3 cells assessed as morphological changes at 100 uM after 24 to 72 hrs. It is filed as functional, cell-based. In a few lines:
as §2

The subject of assay [7] is HeLa C3. As to the kind of experiment: Induction of apoptosis in human HeLaC3 cells at 25 uM after 72 hrs. It is filed as functional, cell-based. In a few lines: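 Caspase-3 FRET biosensor (CFP–DEVD–YFP) HeLa-C3 cells were grown in MEM with 10% FBS, penicillin and streptomycin at 37 °C in 5% CO2. 7500 cells per well were seeded and given compound after 12–16 h (DMSO stock ≥1000× working concentration). Plates were excited at 440 nm, with emission read at 486 (CFP) and 535 (YFP) nm, for up to 72 h. A YFP/CFP ratio ≤3 was scored as apoptosis. Triplicates, three repeats.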

Assay [8] deals with HeLa C3. The assay is described as follows: Induction of apoptosis in human HeLaC3 cells assessed as morphological changes at 25 uM after 24 to 72 hrs. Type of assay: functional, cell-based. In a few lines:
as §2

Turning to `C=C(C)[C@H](CC=C(C)C)C[C@@]12C[C@@H](CC=C(C)C)C(C)(C)[C@@](CC(O)C(C)(C)O)(C(=O)C(C(=O)c3ccc(O)c(O)c3)=C1O)C2=O` (stereo partly specified), the Ratio in assay [1], in assay [2] and in assay [3] was over 3 each time. For the same molecule, the pIC50 in assay [4] was 4.64.

In the case of `C=C(C)[C@H](CC=C(C)C)C[C@@]12C[C@@H](CC=C(C)C)C(C)(C)[C@@](CCC(C)(C)O)(C(=O)C(C(=O)c3ccc(O)c(O)c3)=C1O)C2=O` [GARCIMULTIFLORONE D], the Ratio entry in assay [1] is listed as “<=3”; in assay [2], “<=3”; in assay [3] it was over 3. For the same molecule, in assay [5], the outcome was Active. The molecule also had a pIC50 in assay [4] of 4.76.

As to `C=C(C)C(O)C[C@H](C[C@@]12C[C@@H](CC=C(C)C)C(C)(C)[C@@](CC=C(C)C)(C(=O)C(C(=O)c3ccc(O)c(O)c3)=C1O)C2=O)C(=C)C` (stereo partly specified) [GARCIMULTIFLORONE E], the Ratio entry was “<=3” in assay [1], over 3 in assay [2] and over 3 in assay [3]. Further, the outcome in assay [6] was Active. For the same molecule, the negative-log IC50 (pIC50) in assay [4] is 4.84.

Turning to `C=C(C)[C@H](CC=C(C)C)C[C@@]12C[C@@H](CC(O)C(C)(C)O)C(C)(C)[C@@](CC=C(C)C)(C(=O)C(C(=O)c3ccc(O)c(O)c3)=C1O)C2=O` (stereo partly specified) [GARCIMULTIFLORONE F], the results for the Ratio result in assay [1], in assay [2] and in assay [3] were “<=3”, “<=3” and over 3, respectively. The result in assay [5] was Active. The molecule also had a negative logarithm of the IC50 (pIC50) in assay [4] of 4.83.

In the case of `C=C(C)[C@H](CC=C(C)C)C[C@@]12C[C@@H](CC=C(C)C)C(C)(C)[C@@](CC=C(C)C)(C(=O)C(C(=O)c3ccc(O)c(O)c3)=C1O)C2=O` [GUTTIFERONE F], the values for the Ratio entry in assay [1], in assay [2] and in assay [3] were “<=3”, “<=3” and over 3, respectively. For the same molecule, the result in assay [5] was Active.

As for `CC(C)=CC[C@@H]1C[C@]23C[C@H](CC=C(C)C)C(C)(C)[C@](CC=C(C)C)(C(=O)C(C(=O)c4ccc(O)c(O)c4)=C2OC1(C)C)C3=O` [ISOXANTHOCHYMOL], the outcome in assay [7] and in assay [8] was Active. Besides, the results for the Ratio in assay [1], in assay [2] and in assay [3] were over 3, over 3 and “<=3”, respectively.

With `O=C1c2c(O)cc(O)cc2O[C@H](c2ccc(O)cc2)[C@H]1c1c(O)cc(O)c2c(=O)cc(-c3ccc(O)c(O)c3)oc12` [MORELLOFLAVONE], the Ratio in assay [1], in assay [2] and in assay [3] was over 3 each time.
